Data on 16 compounds can be found in ChEMBL document CHEMBL1165958, “Compounds from Acorus tatarinowii: determination of absolute configuration by quantum computations and cAMP regulation activity” (J Nat Prod, 2010).

The structures appear in SMILES notation. Calls of active or inactive are those of the source. The rule behind the calls is not given here.

The test is filed under the species Mus musculus. Briefly: Induction of cAMP level in mouse NIE115 cells at 50 uM after 30 mins by Alphascreen cAMP assay. The format is functional, cell-based. The method, boiled down: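 N1E-115 neuroblastoma cells exposed to each test compound at 50 µM. Intracellular cAMP measured by AlphaScreen and read out as counts per second (cps). Values reported as means with standard error of the mean. Significance marked at p < 0.05, 0.01 and 0.001.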

Turning to `C/C=C/c1cc(OC)c(OC)cc1OC`, the outcome was inactive.
Turning to `CC1=CC[C@@]2(CC1=O)[C@H](C(C)C)[C@H](O)C[C@@H]2C`, the result was inactive.
As for `CC(=O)O[C@@H]1C[C@H](C)[C@@]2(CC=C(C)C(=O)C2)[C@@H]1C(C)C`, the result was inactive.
Take `CCC(=O)c1cc(OC)c(OC)cc1OC`: the outcome was Active.
In the case of `CC1=CC[C@@]2(CC1=O)[C@@H](C(C)C)C(=O)C[C@@H]2C`, the result was inactive.
The result for `COc1cc(OC)c(C(c2cc(OC)c(OC)cc2OC)[C@@H](C)O)cc1OC` reads “Active”; that for `C/C=C\c1cc(OC)c(OC)cc1OC`, “inactive”; that for `COc1ccc(CC(C)=O)cc1OC`, “inactive”.
`COc1cc(OC)c(OC)cc1/C=C\C=O`: the outcome was Active.
In the case of `CC1=CC[C@]2(CC1=O)[C@@H](C)CC(=O)[C@H]2C(C)C`, the outcome was inactive.
The same measure for `C[C@H]1CC[C@H]2C(C)(C)C(=O)[C@@]3(C)C[C@@H](O)[C@@]12C3`: “inactive”; for `C=C1CC[C@@H]2[C@@](O)(C1)[C@H](C(C)C)CC[C@@]2(C)O`: “inactive”.
In the case of `C/C=C\c1ccc(OC)c(OC)c1`, the result was inactive.
The same measure for `COc1cc(OC)c(OC)cc1C=O`: “Active”.
As for `COc1cc(OC)c(OC)cc1CC(C)=O`, the result was Active.
As to `COc1cc(OC)c(C(=O)C(C)=O)cc1OC`, the result was Active.
